Test results as given in ChEMBL document CHEMBL1157078, “Cytotoxic activities of several geranyl-substituted flavanones” (J Nat Prod, 2010).

Columns and labels:
U-266 = test: Cytotoxicity against human U266 cells assessed as viable cells after 72 hrs by calcein AM assay; type: functional, cell-based; conditions: U-266, 72 h
In short: (§1)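 Cells kept in DMEM with 10% FBS, L-glutamine and antibiotics at 37 °C, 5% CO2, and seeded at about 1.25×10^5 cells/mL, then left 3 h to stabilize. Six 3-fold dilutions were added in triplicate (final 100 to 0.4 μM, DMSO ≤0.6%) for 72 h. Viable cells were stained with 2 μM calcein AM for 1 h and fluorescence read at 485/538 nm. EC50 came from dose-response curves of three independent measurements, ±SD.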

RPMI-8226 = test: Cytotoxicity against human RPMI8226 cells assessed as viable cells after 72 hrs by calcein AM assay; type: functional, cell-based; conditions: RPMI-8226, 72 h; in short: as §1
THP-1 = test: Cytotoxicity against human THP1 cells after 72 hrs by erythosin B staining method; type: functional, cell-based; conditions: THP-1, 72 h
In short: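 THP-1 cells from ECACC, kept in RPMI with 10% FBS, 2% L-glutamine and 1% penicillin/streptomycin at 37 °C, 5% CO2. Compounds in DMSO were added at five increasing concentrations and cells incubated 72 h. Cells were mixed 1:1 with 0.1% erythrosin B in PBS (pH 7.2-7.4), and unstained (viable) and red (nonviable) cells counted by hemocytometer. EC50 came from dose-response curves of three independent measurements, ±SD.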

HeLa = test: Cytotoxicity against human HeLa cells assessed as viable cells after 72 hrs by calcein AM assay; type: functional, cell-based; in short: as §1
MCF7 = test: Cytotoxicity against human MCF7 cells assessed as viable cells after 72 hrs by calcein AM assay; type: functional, cell-based; conditions: MCF7, 72 h; in short: as §1
CCRF-CEM = test: Cytotoxicity against human CEM cells assessed as viable cells after 72 hrs by calcein AM assay; type: functional, cell-based; in short: as §1
BJ = test: Cytotoxicity against human BJ cells assessed as viable cells after 72 hrs by calcein AM assay; type: cell-based; in short: as §1

Which results are given for `COc1cc([C@@H]2CC(=O)c3c(cc(O)c(C/C=C(\C)CCC=C(C)C)c3O)O2)cc(OC)c1O`?
EC50 (U-266): > 10 µM; EC50 (RPMI-8226): > 10 µM; EC50 (THP-1): > 10 µM; EC50 (HeLa): > 10 µM; EC50 (MCF7): > 10 µM; EC50 (CCRF-CEM): > 10 µM; EC50 (BJ): > 10 µM

`COc1cc([C@@H]2CC(=O)c3c(cc(O)c(C/C=C(\C)CCC=C(C)C)c3O)O2)ccc1O` was tested. Which EC50 (U-266) did it give?
Its EC50 is less than 10 µM.

And the EC50 (RPMI-8226)?
Its EC50 is less than 10 µM.

And the EC50 (THP-1)?
The EC50 was less than 10 µM.

What about the EC50 (HeLa) of the same compound?
Its EC50 is 9.2 µM.

And the EC50 (MCF7)?
The EC50 was less than 10 µM.

And the EC50 (CCRF-CEM)?
Its EC50 is less than 10 µM.

What about the EC50 (BJ) of the same compound?
Its EC50 is less than 10 µM.

Which EC50 (U-266) does the source give for `CCOC(=O)NC1=C(N2CC2)C(=O)C(NC(=O)OCC)=C(N2CC2)C1=O` [DIAZIQUONE] here?
Its EC50 is 2.8 µM.

What about the EC50 (RPMI-8226) of the same compound?
The EC50 was 3.4 µM.

What about the EC50 (HeLa) of the same compound?
Its EC50 is 6.4 µM.

And the EC50 (MCF7)?
Its EC50 is 4 µM.

And the EC50 (CCRF-CEM)?
Its EC50 is 0.86 µM.

And the EC50 (BJ)?
The EC50 was less than 10 µM.

Which results are given for `O=C1c2c(O)cc(O)cc2O[C@H](c2ccc(O)c(O)c2)[C@H]1O` [(+)-TAXIFOLIN]?
EC50 (U-266): > 10 µM; EC50 (RPMI-8226): > 10 µM; EC50 (THP-1): > 10 µM; EC50 (HeLa): > 10 µM; EC50 (MCF7): > 10 µM; EC50 (CCRF-CEM): > 10 µM; EC50 (BJ): > 10 µM

`O=C1C[C@@H](c2ccc(O)cc2)Oc2cc(O)cc(O)c21` [NARINGENIN] was tested. Which EC50 (U-266) did it give?
The EC50 was greater than 10 µM.

And the EC50 (RPMI-8226)?
The EC50 was greater than 10 µM.

What about the EC50 (THP-1) of the same compound?
Its EC50 is greater than 10 µM.

What about the EC50 (HeLa) of the same compound?
The EC50 was greater than 10 µM.

What about the EC50 (MCF7) of the same compound?
Its EC50 is greater than 10 µM.

And the EC50 (CCRF-CEM)?
The EC50 was greater than 10 µM.

What about the EC50 (BJ) of the same compound?
Its EC50 is greater than 10 µM.

With `C=C(C)C(O)CC/C(C)=C/Cc1c(O)cc2c(c1O)C(=O)C[C@@H](c1ccc(O)c(OC)c1)O2` (stereo partly specified) [TOMENTODIPLACONE] as the compound, how does the EC50 (U-266) read?
Its EC50 is greater than 10 µM.

And the EC50 (RPMI-8226)?
The EC50 was greater than 10 µM.

What about the EC50 (THP-1) of the same compound?
The EC50 was greater than 10 µM.

What about the EC50 (HeLa) of the same compound?
The EC50 was greater than 10 µM.

And the EC50 (MCF7)?
Its EC50 is greater than 10 µM.

And the EC50 (CCRF-CEM)?
The EC50 was greater than 10 µM.

And the EC50 (BJ)?
Its EC50 is greater than 10 µM.

For `COc1cc(O)c([C@@H]2CC(=O)c3c(O)cc(O)cc3O2)cc1C/C=C(\C)CCC=C(C)C`, which EC50 (U-266) is on record?
The EC50 was greater than 10 µM.

What about the EC50 (RPMI-8226) of the same compound?
The EC50 was greater than 10 µM.

What about the EC50 (THP-1) of the same compound?
The EC50 was greater than 10 µM.

What about the EC50 (HeLa) of the same compound?
The EC50 was greater than 10 µM.

What about the EC50 (MCF7) of the same compound?
The EC50 was greater than 10 µM.

What about the EC50 (CCRF-CEM) of the same compound?
Its EC50 is greater than 10 µM.

And the EC50 (BJ)?
The EC50 was greater than 10 µM.

How did the EC50 (THP-1) turn out when `CC[C@@]1(O)C(=O)OCc2c1cc1n(c2=O)Cc2cc3ccccc3nc2-1` [CAMPTOTHECIN] was run?
Its EC50 is 0.16 µM.

With `CC(C)=CCC/C(C)=C/Cc1c(O)cc2c(c1O)C(=O)C[C@@H](c1ccc(O)cc1)O2` [BONANNIONE A] as the compound, how does the EC50 (U-266) read?
The EC50 was greater than 10 µM.

What about the EC50 (RPMI-8226) of the same compound?
Its EC50 is greater than 10 µM.

And the EC50 (THP-1)?
The EC50 was greater than 10 µM.

What about the EC50 (HeLa) of the same compound?
The EC50 was greater than 10 µM.

What about the EC50 (MCF7) of the same compound?
Its EC50 is greater than 10 µM.

And the EC50 (CCRF-CEM)?
The EC50 was 11.6 µM.

What about the EC50 (BJ) of the same compound?
Its EC50 is greater than 10 µM.

Which EC50 (U-266) does the source give for `CC(C)=CCC/C(C)=C/Cc1cc(C2CC(=O)c3c(O)cc(O)cc3O2)c(O)cc1O` (racemic) [KUWANON E] here?
The EC50 was greater than 10 µM.

What about the EC50 (RPMI-8226) of the same compound?
Its EC50 is greater than 10 µM.

And the EC50 (THP-1)?
The EC50 was greater than 10 µM.

What about the EC50 (HeLa) of the same compound?
Its EC50 is greater than 10 µM.

And the EC50 (MCF7)?
The EC50 was greater than 10 µM.

What about the EC50 (CCRF-CEM) of the same compound?
The EC50 was greater than 10 µM.

And the EC50 (BJ)?
Its EC50 is greater than 10 µM.

How did the EC50 (U-266) turn out when `COc1ccc([C@@H]2CC(=O)c3c(O)cc(O)cc3O2)cc1O` [HESPERETIN] was run?
Its EC50 is greater than 10 µM.

What about the EC50 (RPMI-8226) of the same compound?
Its EC50 is greater than 10 µM.

And the EC50 (THP-1)?
The EC50 was greater than 10 µM.

What about the EC50 (HeLa) of the same compound?
Its EC50 is greater than 10 µM.

And the EC50 (MCF7)?
Its EC50 is greater than 10 µM.

And the EC50 (CCRF-CEM)?
The EC50 was greater than 10 µM.

What about the EC50 (BJ) of the same compound?
Its EC50 is greater than 10 µM.

For `COc1cc([C@H]2Oc3cc(O)c(C/C=C(\C)CCC=C(C)C)c(O)c3C(=O)[C@@H]2O)ccc1O`, which EC50 (U-266) is on record?
Its EC50 is greater than 10 µM.

And the EC50 (RPMI-8226)?
The EC50 was greater than 10 µM.

And the EC50 (THP-1)?
The EC50 was greater than 10 µM.

What about the EC50 (HeLa) of the same compound?
The EC50 was greater than 10 µM.

And the EC50 (MCF7)?
Its EC50 is greater than 10 µM.

What about the EC50 (CCRF-CEM) of the same compound?
The EC50 was greater than 10 µM.

What about the EC50 (BJ) of the same compound?
Its EC50 is greater than 10 µM.

For `COc1cc([C@@H]2CC(=O)c3c(cc(O)c(C/C=C(\C)CCC=C(C)C)c3O)O2)cc(O)c1O`, which EC50 (U-266) is on record?
Its EC50 is 5.5 µM.

What about the EC50 (RPMI-8226) of the same compound?
The EC50 was 7.3 µM.

And the EC50 (THP-1)?
The EC50 was less than 10 µM.

And the EC50 (HeLa)?
The EC50 was 7.4 µM.

What about the EC50 (MCF7) of the same compound?
Its EC50 is less than 10 µM.

What about the EC50 (CCRF-CEM) of the same compound?
Its EC50 is less than 10 µM.

What about the EC50 (BJ) of the same compound?
The EC50 was 4.7 µM.

For `CC[C@H](CO)Nc1nc(NCc2ccccc2O)c2ncn(C(C)C)c2n1` [OLOMOUCINE II], which EC50 (U-266) is on record?
Its EC50 is 7.2 µM.

What about the EC50 (RPMI-8226) of the same compound?
The EC50 was 6 µM.

And the EC50 (HeLa)?
Its EC50 is 9.9 µM.

And the EC50 (MCF7)?
Its EC50 is 4.6 µM.

And the EC50 (CCRF-CEM)?
The EC50 was 8.1 µM.

What about the EC50 (BJ) of the same compound?
Its EC50 is 5.4 µM.

`CC(C)=CCC/C(C)=C/Cc1c(O)cc2c(c1O)C(=O)C[C@@H](c1cc(O)cc(O)c1)O2` was tested. Which EC50 (U-266) did it give?
The EC50 was 1.9 µM.

And the EC50 (RPMI-8226)?
The EC50 was 7.1 µM.

And the EC50 (THP-1)?
Its EC50 is 8.5 µM.

What about the EC50 (HeLa) of the same compound?
The EC50 was 6.3 µM.

What about the EC50 (MCF7) of the same compound?
The EC50 was less than 10 µM.

And the EC50 (CCRF-CEM)?
The EC50 was 12.3 µM.

What about the EC50 (BJ) of the same compound?
Its EC50 is 7.5 µM.

What does the source list for `CC(C)=CCC/C(C)=C/Cc1c(O)cc2c(c1O)C(=O)C[C@@H](c1ccc(O)c(O)c1)O2` [NYMPHAEOL A]?
EC50 (U-266): 2.4 µM; EC50 (RPMI-8226): < 10 µM; EC50 (THP-1): < 10 µM; EC50 (HeLa): < 10 µM; EC50 (MCF7): < 10 µM; EC50 (CCRF-CEM): 3.2 µM; EC50 (BJ): 5.9 µM

With `COc1cc([C@@H]2CC(=O)c3c(cc(O)c(C/C=C(\C)C/C=C/C(C)(C)O)c3O)O2)ccc1O` [TOMENTODIPLACONE B] as the compound, how does the EC50 (U-266) read?
The EC50 was greater than 10 µM.

What about the EC50 (RPMI-8226) of the same compound?
Its EC50 is greater than 10 µM.

What about the EC50 (THP-1) of the same compound?
The EC50 was greater than 10 µM.

What about the EC50 (HeLa) of the same compound?
The EC50 was greater than 10 µM.

And the EC50 (MCF7)?
The EC50 was greater than 10 µM.

And the EC50 (CCRF-CEM)?
Its EC50 is greater than 10 µM.

What about the EC50 (BJ) of the same compound?
The EC50 was greater than 10 µM.
